Measurements as given in ChEMBL document CHEMBL1133118 (J Med Chem, 2000).

How the values were obtained:
[1] = target: T1, Adenosine receptor A2b (Homo sapiens, UniProt P29275); assay: Displacement of [3H]DPCPX from Adenosine A2b receptor expressed in […]; range 3.9-6.7; format: cell-based
T1 sequence (P29275 whole entry): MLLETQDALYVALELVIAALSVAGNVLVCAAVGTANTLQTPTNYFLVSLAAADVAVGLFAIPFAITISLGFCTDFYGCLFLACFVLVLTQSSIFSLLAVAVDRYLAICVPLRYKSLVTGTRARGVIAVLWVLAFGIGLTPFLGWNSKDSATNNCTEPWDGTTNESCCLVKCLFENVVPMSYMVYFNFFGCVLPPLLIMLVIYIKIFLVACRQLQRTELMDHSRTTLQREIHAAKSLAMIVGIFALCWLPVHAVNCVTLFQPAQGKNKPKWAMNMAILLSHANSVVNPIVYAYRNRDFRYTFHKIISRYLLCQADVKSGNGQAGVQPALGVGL

[2] = target: T2, Adenosine receptor A3 (Homo sapiens) (UniProt P0DMS8); assay: Percentage of blockade by 1 uM of the inhibition by 100 nM IB-MECA-inhibited cAMP accumulation in CHO cells expressing human adenosine A3 receptor.; format: functional, cell-based
T2 sequence (whole entry): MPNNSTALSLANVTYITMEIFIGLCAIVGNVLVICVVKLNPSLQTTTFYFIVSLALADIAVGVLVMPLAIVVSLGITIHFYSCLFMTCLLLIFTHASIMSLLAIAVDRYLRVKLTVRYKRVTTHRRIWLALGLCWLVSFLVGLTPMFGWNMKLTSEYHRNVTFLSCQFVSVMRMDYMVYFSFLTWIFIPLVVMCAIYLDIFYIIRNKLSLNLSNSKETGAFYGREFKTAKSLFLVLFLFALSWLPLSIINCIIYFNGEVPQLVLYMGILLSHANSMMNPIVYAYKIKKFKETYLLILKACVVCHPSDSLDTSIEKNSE
In short: (§1)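 CHO cells stably expressing human A3 receptor; membranes in 50 mM Tris HCl, 10 mM MgCl2, 1 mM EDTA pH 7.4 with 5 μM GTP, 0.5 mM […] and 2.0 IU/mL adenosine deaminase. Preincubated 10 min at 37 °C, then IB-MECA (100 nM) and/or antagonist with 1 mM ATP and 10 μM forskolin for 10 min. Boiled 2 min. cAMP read by [3H]cAMP competition with adrenal binding protein.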

[3] = target: Adenosine receptors; A2b & A3 (Homo sapiens) (UniProt P29275+P0DMS8); assay: Ratio of binding affinity of human A2B receptor to that of human A3 receptor; format: protein assay
In short: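 Ki ratio, n=3-6, 6–8 concentrations. A2B in HEK-293 membranes (20 μg): 40 nM [3H]DPCPX, 50 mM Tris HCl, 10 mM MgCl2, 1 mM EDTA, 0.1 mM benzamidine pH 7.4, 2 IU/mL adenosine deaminase, 60 min at 25 °C, nonspecific with 100 μM NECA. A3 in CHO membranes (50 μg): 1 nM [3H]MRE3008-F20, 120 min at 4 °C.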

[4] = target: Adenosine receptors; A1 & A3 (Homo sapiens) (UniProt P30542+P0DMS8); assay: Ratio of binding affinity of human A1 receptor to that of human A3 receptor; format: protein assay
In short: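 Ki ratio from displacement in CHO membranes, 6–8 concentrations, n=3-6, filtration counting. A1: 1 nM [3H]DPCPX, 50 μg protein, 120 min at 25 °C, nonspecific with 10 μM CHA. A3: 1 nM [3H]MRE3008-F20, 50 μg protein, Tris/10 mM MgCl2 pH 7.4, 120 min at 4 °C, nonspecific with 1 μM MRE3008-F20.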

[5] = target: T3, Adenosine receptor A2a (Homo sapiens, UniProt P29274); assay: biochemical
T3 sequence (P29274 whole entry): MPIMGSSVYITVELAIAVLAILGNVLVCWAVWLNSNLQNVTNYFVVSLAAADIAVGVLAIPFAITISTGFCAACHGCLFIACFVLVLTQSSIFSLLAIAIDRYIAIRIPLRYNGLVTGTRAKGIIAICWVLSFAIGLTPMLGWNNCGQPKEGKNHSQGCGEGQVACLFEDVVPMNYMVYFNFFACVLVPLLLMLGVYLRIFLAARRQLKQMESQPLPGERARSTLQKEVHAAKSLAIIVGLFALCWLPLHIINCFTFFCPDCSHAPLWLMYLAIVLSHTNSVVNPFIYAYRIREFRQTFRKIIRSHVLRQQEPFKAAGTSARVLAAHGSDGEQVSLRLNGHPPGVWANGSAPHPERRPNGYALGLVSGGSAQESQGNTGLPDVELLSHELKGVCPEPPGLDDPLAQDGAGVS

[6] = target: T4, Adenosine receptor A3 (Homo sapiens, UniProt P0DMS8); assay: Displacement of [3H]MRE3008-F20 from human adenosine A3 receptor expressed in CHO cells; range 247-317; format: cell-based
T4 sequence (P0DMS8 whole entry): T2 sequence (whole entry)

[7] = target: T5, Adenosine receptor A1 (Homo sapiens, UniProt P30542); assay: Displacement of [3H]-DPCPX from human adenosine A1 receptor expressed in CHO cells; range 6.9-9.7; format: cell-based
T5 sequence (P30542 whole entry): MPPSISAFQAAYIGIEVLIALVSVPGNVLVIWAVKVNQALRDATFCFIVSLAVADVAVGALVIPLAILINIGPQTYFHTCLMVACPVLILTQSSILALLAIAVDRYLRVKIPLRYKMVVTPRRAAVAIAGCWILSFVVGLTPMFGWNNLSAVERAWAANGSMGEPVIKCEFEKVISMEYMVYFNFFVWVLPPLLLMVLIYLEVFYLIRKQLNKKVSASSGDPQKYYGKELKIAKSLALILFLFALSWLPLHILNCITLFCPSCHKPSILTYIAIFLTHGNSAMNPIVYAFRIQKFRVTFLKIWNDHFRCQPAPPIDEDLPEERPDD

[8] = target: T1, Adenosine receptor A2b; assay: Displacement of [3H]DPCPX from Adenosine A2b receptor expressed in HEK-293 cells; range 23-40
[9] = target: T4, Adenosine receptor A3; assay: Inhibition of cAMP accumulation in CHO cells expressing human adenosine A3 receptor; format: functional, cell-based
[10] = target: T3, Adenosine receptor A2a; assay: Displacement of [3H]-SCH- 58261 from human adenosine A2A receptor expressed in CHO cells; range 8.7-10.5; format: cell-based
[11] = target: T3, Adenosine receptor A2a; assay: Displacement of [3H]-SCH- 58261 from human adenosine A2A receptor expressed in CHO cells; range 267-453; format: cell-based
[12] = target: T4, Adenosine receptor A3; assay: biochemical
[13] = target: T1, Adenosine receptor A2b; assay: Displacement of [3H]DPCPX from Adenosine A2b receptor expressed in HEK-293 cells; range 934-1327
[14] = target: T5, Adenosine receptor A1; assay: Displacement of [3H]DPCPX from human adenosine A1 receptor expressed in CHO cells; range 170-358; format: cell-based
[15] = target: T3, Adenosine receptor A2a; assay: Displacement of [3H]-SCH- 58261 from human adenosine A2A receptor expressed in CHO cells; range 85-140; format: cell-based
[16] = target: T1, Adenosine receptor A2b; assay: Displacement of [3H]DPCPX from Adenosine A2b receptor expressed in […]; range 70-94; format: cell-based
[17] = target: T4, Adenosine receptor A3; assay: Displacement of [3H]MRE3008-F20 from human adenosine A3 receptor expressed in CHO cells; range 50-61; format: cell-based
[18] = target: T5, Adenosine receptor A1; assay: Displacement of [3H]DPCPX from human adenosine A1 receptor expressed in CHO cells; range 329-375; format: cell-based
[19] = target: T2, Adenosine receptor A3 (Homo sapiens); assay: Percent reversal of 100 nM IB-MECA-inhibited cAMP accumulation in CHO cells expressing human adenosine A3 receptor at 1 uM; range 26-54; format: functional, cell-based; in short: as §1
[20] = target: T3, Adenosine receptor A2a; assay: Displacement of [3H]-SCH- 58261 from human adenosine A2A receptor expressed in CHO cells; range 850-1230; format: cell-based
[21] = target: T2, Adenosine receptor A3 (Homo sapiens); conditions: CHO, 1 uM
[22] = target: T1, Adenosine receptor A2b; assay: Displacement of [3H]-DPCPX from Adenosine A2b receptor expressed in […]; range 52-65; format: cell-based
[23] = target: T4, Adenosine receptor A3; assay: biochemical; remark: listed apart in the source
[24] = target: T5, Adenosine receptor A1; assay: Displacement of [3H]DPCPX from human adenosine A1 receptor expressed in CHO cells; range 254-356; format: cell-based
[25] = target: T4, Adenosine receptor A3; assay: biochemical; remark: listed apart in the source
[26] = target: T4, Adenosine receptor A3; assay: Inhibition of cAMP accumulation in CHO cells expressing human A3 adenosine receptor; format: functional, cell-based
[27] = target: T3, Adenosine receptor A2a; assay: Displacement of [3H]-SCH- 58261 from human adenosine A2A receptor expressed in CHO cells; range 218-283; format: cell-based
[28] = target: T1, Adenosine receptor A2b; assay: Tested for inhibitory activity against Adenosine A2b receptor by displacement of [3H]DPCPX expressed in […]; value ranges from 61-80; format: cell-based
[29] = target: T2, Adenosine receptor A3 (Homo sapiens); conditions: CHO, 1 uM; remark: listed apart in the source
[30] = target: T5, Adenosine receptor A1; assay: Displacement of [3H]DPCPX from human adenosine A1 receptor expressed in CHO cells; range 179-317; format: cell-based

Nc1nc2nn(CCc3ccccc3)cc2c2nc(-c3ccco3)nn12
Ki [1]: 5.1 nM | inhibition [2]: 28% | Ratio [3]: 0.0017 | Ratio [4]: 0.003 | Ki [5]: 0.34 nM | Ki [6]: 280 nM

O=C(Nc1cccc(Cl)c1)Nc1nc2ccc(Cl)cc2c2nc(-c3ccco3)nn12
inhibition [2]: 95% | Ratio [3]: 157 | Ki [7]: 8.1 nM | Ki [8]: 30 nM | IC50 [9]: 2.4 nM | Ratio [4]: 54 | Ki [10]: 9.5 nM

Nc1nc2nn(CCc3cc(Br)c(Br)cc3Br)cc2c2nc(-c3ccco3)nn12
inhibition [2]: 3% | Ratio [3]: 0.25 | Ratio [4]: 0.06 | Ki [11]: 348 nM | Ki [12]: 4480 nM | Ki [13]: 1110 nM | Ki [14]: 247 nM

CC(C)=CCn1cc2c(nc(NC(=O)Nc3cccc(Cl)c3)n3nc(-c4ccco4)nc23)n1
Ki [15]: 110 nM | Ratio [3]: 1.47 | Ki [16]: 81 nM | Ki [17]: 55 nM | Ki [18]: 352 nM | inhibition [19]: 38% | Ratio [4]: 6.4

COc1ccc(NC(=O)Nc2nc3nn(CC=C(C)C)cc3c3nc(-c4ccco4)nn23)cc1
Ki [20]: 1020 nM | Ratio [3]: 1.45 | inhibition [21]: 42% | Ki [22]: 58 nM | Ratio [4]: 7.5 | Ki [23]: 40 nM | Ki [24]: 300 nM

O=C(Nc1cccc(Cl)c1)Nc1nc2n[nH]cc2c2nc(-c3ccco3)nn12
Ratio [3]: 140 | Ki [25]: 0.5 nM | IC50 [26]: 5.3 nM | Ki [27]: 248 nM | Ki [28]: 70 nM | inhibition [29]: 88% | Ratio [4]: 476 | Ki [30]: 238 nM
